Screens as filed in PubChem BioAssay.
Env fusion inh = inhibitors of HIV-1 Env-driven cell-cell fusion, primary screen, HeLa-JRFL effector, CEM21 target cells, luciferase; inhibition, % at 12.3 µM; hit rate 1.1% among 360,000;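 active = mean replicate inhibition score of at least 50 and every replicate individually at or above 50; inconclusive = only one of the two criteria met; inactive = mean below 50 and not all replicates reaching 50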;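 also: 0% = plate neutral controls and 100% = maraviroc near 300 nM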
FN deposition inh = inhibitors of fibronectin matrix deposition, primary screen, AH1F cells, Alexa488-fibronectin fluorescence, plate reader; AH1F fibroblasts, overnight; hit rate 0.086% among 350,000; inhibition, % at 12.6 µM;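 active = mean inhibition across replicates of 30% or more, regardless of how many single replicates reach that level; inconclusive = mean under 30% yet at least half of replicates reach 30%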;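 also: positive control wells lacked labelled fibronectin entirely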
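Assay system: AH1F fibroblasts / Quantity: 10000 cells per well / Medium: DMEM plus 2% serum, read in PBS / Reagent: labelled fibronectin 24 nM / Dosing: single dose, pinned / Times: 1 h cell attachment, overnight exposure to compound and label / Signal: fluorescence, ex 485 nm, em 525 nm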
ERp5 block = inhibitors of ERp5-driven insulin aggregation, primary screen, biochemical, turbidity, absorbance 650 nm, single point; hit rate 0.05% among 350,000; 90 min; Protein disulfide-isomerase A6 (Homo sapiens), Q15084; inhibition, % at 9.99 µM;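 active = mean replicate inhibition above about 25%, with every replicate also reaching it, limit read from the data, passing the limit was not always enough; inconclusive = only one of those two criteria met; inactive = neither criterion met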
PvdQ acylase = P. aeruginosa PvdQ acylase inhibitors, primary screen, biochemical, fluorescence, plate reader and imaging, single point; purified PvdQ acylase; PvdQ acylase [Pseudomonas aeruginosa LESB58]; AID 488965, 2010; hit rate 0.063% among 340,000; inhibition, % at 10 µM; in the data active = inhibition above about 30%, passing the limit was not always enough; inconclusive = no clear call, values can overlap the other calls;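 also: 0% = vehicle neutral wells and 100% = reference inhibitor wells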
PDI inh = inhibitors of human PDI, primary screen, biochemical, turbidity, single point, plate reader | hit rate 0.052% among 350,000 | PDI insulin aggregation turbidity, A650, 90 min | inhibition, % at 10 µM | Protein disulfide-isomerase (Homo sapiens), P07237;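 active = mean inhibition across replicates of 30% or more, whatever share of single replicates reach that level; inconclusive = mean inhibition below 30% while every single replicate reaches 30%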
Target sequence (P07237 whole entry, looked up): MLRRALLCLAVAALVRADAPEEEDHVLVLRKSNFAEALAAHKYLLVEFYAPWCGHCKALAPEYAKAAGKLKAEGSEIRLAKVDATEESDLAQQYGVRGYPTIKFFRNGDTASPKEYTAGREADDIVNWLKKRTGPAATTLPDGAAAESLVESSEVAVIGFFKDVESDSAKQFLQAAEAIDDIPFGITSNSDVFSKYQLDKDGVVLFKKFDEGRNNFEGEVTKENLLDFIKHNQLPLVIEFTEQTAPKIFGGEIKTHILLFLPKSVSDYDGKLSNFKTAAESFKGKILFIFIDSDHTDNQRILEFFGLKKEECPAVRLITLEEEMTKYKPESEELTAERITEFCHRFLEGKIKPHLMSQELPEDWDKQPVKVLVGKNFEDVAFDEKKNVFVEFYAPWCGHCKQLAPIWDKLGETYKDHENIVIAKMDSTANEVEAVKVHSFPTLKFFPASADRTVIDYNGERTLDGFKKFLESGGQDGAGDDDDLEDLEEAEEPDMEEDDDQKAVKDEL
Ecoli rRNA inh = reduced GFP signal of wild-type E. coli, primary screen, bacterial rRNA inhibitor project, GFP/RFP fluorescence, OD600, single point. GFP signal change (wild-type ribosome), % (concentration not given with the values). hit rate 1.6% among 350,000. E. coli WT GFP vs humanized-ribosome RFP mutants, 24 h; active compounds read low; DMSO median 0, no signal -100;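 active = significant combined selectivity score with lowered wild-type GFP, culture density cut under 30%, mutant RFP and density less affected; inactive = any of these conditions unmet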
* marks the source's active call; other numbers are inactive results; ? = inconclusive; nt = not tested or not shown; ! = not confirmed by another sample; [ ] = remark or other dose. A selection: hits, their analogues and other compounds. The true share with any hit is near 2.2%.

SMILES	Env fusion inh	FN deposition inh	ERp5 block	PvdQ acylase	PDI inh	Ecoli rRNA inh
C=CCN1Cc2ccccc2C[C@@]2(COC(c3ccc(OCCCO)cc3)=N2)C1=O	-20.3[16.7 µM]	nt	2.0	nt	nt	nt
CC(C)NC(=O)N[C@@H]1CC[C@@H](CCNC(=O)C2CCCC2)O[C@H]1CO	5.1[16.7 µM]	-4.5	5.3	nt	nt	3.7
CC(C)NC(=O)N(C)C[C@H]1Oc2ccc(NC(=O)C3CC3)cc2CC(=O)N([C@H](C)CO)C[C@H]1C	1.7[16.7 µM]	nt	-3.9	nt	nt	6.9
COc1ccc(OC)c(-c2csc(NC(=O)Cc3ccccc3)n2)c1	-8.8	-3.1	2.1	-15.1	-8.0	-49.3
Cc1nc2ccc(Br)cc2c(=O)n1Cc1cccs1	-0.1	-0.7	-4.4	-1.7	12.8	-31.8*
Cc1noc(C)c1NC(=O)N[C@H]1C=C[C@@H](CC(=O)N2CCN(C)CC2)O[C@@H]1CO	-5.5[16.7 µM]	nt	0.4	nt	nt	3.8
CC(C)CCN(C(=O)c1csnn1)C(C(=O)NC1CCCC1)c1ccc(F)cc1 (stereo unspecified)	76.2*	-5.0	-0.8	11.9	-2.0	-25.9
CCCNC(=O)N1[C@@H]2c3ccc(-c4cccc(F)c4)c(=O)n3C[C@H]1[C@H](CO)[C@H]2C(=O)NC1CCC1	nt	nt	0.8	nt	nt	2.9
C=CC(=O)Nc1cccc(Oc2ncnc3[nH]cc(-c4cnc5ccccc5c4)c23)c1	57.1*	8.8	10.5	2.7	0.1	-0.2
O=C1C(Cl)=C(N2CCC(C(=O)O)CC2)C(=O)c2ccccc21	nt	nt	nt	3.5	3.9	nt
O=C(CSc1nnc(-c2c[nH]c3ccccc23)o1)N1CCCCC1	nt	nt	-13.5	-9.7	-4.9	-32.5*
COC(=O)CC1(C(=O)OC)Oc2ccc(Br)cc2C(=O)N1c1cccc(Cl)c1Cl (stereo unspecified)	65.4*	5.5	2.3	0.3	4.3	-13.1
CCOC(=O)[C@]12CCCC=C1N(Cc1ccccc1)C(=O)[C@H](CC(=O)NCCCOC)C2	59.5*	-0.9	2.2	nt	nt	15.0
CN(C)CCCCCCNC(=O)[C@@H]1C[C@@H]2C(=O)NCC(=O)N2[C@@H]1c1cccc(OCCO)c1	-7.0[16.7 µM]	nt	0.6	nt	nt	nt
O=C(c1ccc(F)cc1)N1CC[C@@H]2[C@@H](CO)Nc3ccc(C#CC4CC4)cc3[C@@H]21	nt	-27.6	nt	nt	nt	4.5
CCC(=O)Nc1ccc2c(c1)C(=O)N(C)C[C@H](OC)[C@@H](C)CN(C(=O)CC)[C@H](C)CO2	6.3[16.7 µM]	2.9	nt	nt	nt	0.4
O=c1[nH]nc(-c2ccc(F)cc2)cc1Cc1cccs1	4.5	0.7	4.1	-0.8	7.9	-20.4*
CC(=NNC(=S)Nc1ccccc1Cl)c1ccccn1	63.0*	22.8	0.7	2.9	3.6	-11.9
CCC(=O)Nc1ccc2c(c1)C(=O)N(C)[C@H]1CC[C@H](CC(=O)Nc3c(F)cccc3F)O[C@@H]1CO2	-5.2[16.7 µM]	nt	nt	nt	nt	1.6
Cc1ccc2c(CN3CCN(S(=O)(=O)c4ccc5c(c4)OCCO5)CC3)cc(=O)oc2c1C	92.9*	-20.8	nt	-9.1	-4.9	nt
COc1ccc(S(=O)(=O)N(C)C[C@@H]2Oc3ccc(NC(=O)Cn4cnnn4)cc3CC(=O)N([C@@H](C)CO)C[C@H]2C)cc1	-10.1[16.7 µM]	nt	-10.2	nt	nt	-2.6
Cc1cccc(C(=O)N2CCC(=O)N(C(COCc3ccccc3)Cc3ccccc3)CC2)c1 (stereo unspecified)	29.4	13.8	0.9	5.0	6.2	-20.6
CCCC(=O)N1CC2(CN[C@H](CO)c3c2c2ccc(OC)cc2n3C)C1	nt	nt	nt	nt	nt	1.1
COc1ccccc1-c1nnc(SCC(=O)NCc2c(C)c(Cl)cc(C(C)C)c2O)o1	85.6*	nt	10.8	-10.7	-2.3	5.1
CCOC(=O)Cc1csc(SCC(=O)Nc2cc(Cl)ccc2Oc2ccccc2)n1	nt	nt	nt	2.5	-1.8	nt
SMILES	Env fusion inh	FN deposition inh	ERp5 block	PvdQ acylase	PDI inh	Ecoli rRNA inh
CCN(CC)C(=O)COc1ccc2c(-c3ccc(OC)cc3)cc(=O)oc2c1	-6.0	-5.8	4.1	-20.5	2.3	-21.8*
C[C@@H]1CN([C@@H](C)CO)S(=O)(=O)c2ccc(/C=C/c3ccccc3)cc2O[C@@H]1CN(C)C(=O)CN1CCOCC1	-2.9[16.7 µM]	nt	-7.4	nt	nt	-1.1
CC(C)(C)c1cc(CN2CCN(CCO)CC2)cc(C(C)(C)C)c1O	24.4	6.4	nt	-16.6	-3.4	nt
COc1ccc(C(=O)NNC(=O)c2cccc(F)c2)cc1	-10.3	nt	2.6	-6.7	-4.7	-23.2*
C(=N\Nc1nc(Nc2ccccc2)nc(N2CCCCC2)n1)/c1ccco1	-23.2	-5.4	3.2	nt	nt	-38.2*
N#Cc1cc(C(=O)c2cc(F)ccc2O)cn(Cc2ccccc2)c1=O	16.1	-8.3	1.0	4.5	9.8	-24.0*
Cc1oc2c(CN3CCCC3)c(O)ccc2c(=O)c1-c1ccc(Br)cc1	nt	nt	-2.6	-6.2	-3.9	-28.5*
COc1ccc(CCC(C)NCCc2ccc(Cl)cc2Cl)cc1 (stereo unspecified)	55.4*	28.2	1.1	-14.9	7.7	-52.1
COc1cccc(C(=O)NNC(=O)Cc2ccc(Cl)cc2)c1	3.8	-0.1	-3.0	-9.0	6.6	-20.6*
O=C(/C=C/c1ccc(F)cc1)NC(=S)N1CCN(Cc2ccccc2)CC1	7.5	-3.7	0.9	-8.0	9.8	-33.8*
Cc1ccc(S(=O)(=O)N(C)C[C@@H]2OCCCC[C@H](C)Oc3ccc(NS(C)(=O)=O)cc3C(=O)N([C@H](C)CO)C[C@@H]2C)cc1	-22.5[16.7 µM]	-7.3	-3.9	nt	nt	-2.5
O=C(NC(c1ccc(F)cc1)c1ccc2ccccc2n1)C1CCN(CCOc2ccc(Cl)cc2)CC1 (stereo unspecified)	77.2*	2.5	6.1	nt	-5.1	nt
Cn1c(NCCCN2CCOCC2)nc2c1c(=O)n(Cc1ccc(Cl)cc1Cl)c(=O)n2C	62.7*	nt	nt	-20.6	-2.6	nt
CC(/C=N/n1c(-c2ccccn2)n[nH]c1=S)=C\c1ccccc1	-8.5	5.4	2.1	nt	-5.3	7.3
O=C(Nc1ccc2c(c1)[C@@H]1C[C@H](CC(=O)N3CCc4ccccc4C3)O[C@H](CO)[C@@H]1O2)C1CCOCC1	-0.4[16.7 µM]	nt	1.5	nt	nt	5.4
O=C(NC(c1ccc(F)cc1)c1ccc2ccccc2n1)C1CCN(Cc2ccc3ccccc3n2)CC1 (stereo unspecified)	8.6	0.1	3.1	nt	11.0	-1.1
COc1ccc(NC(=O)Nc2ccc3c(c2)CC(=O)N([C@@H](C)CO)C[C@@H](C)[C@H](CN(C)Cc2ccc(C(F)(F)F)cc2)O3)cc1	60.5*[16.7 µM]	nt	nt	nt	nt	5.9
CCCC(=O)Nc1ccc2c(c1)C(=O)N(C)C[C@@H](OC)[C@H](C)CN(Cc1ccccc1F)[C@@H](C)CO2	nt	-33.3	3.1	nt	nt	-6.2
COc1ccc(/C=C/C2=NNC(=O)CC2)cc1	59.8*	5.0	-2.7	1.0	4.6	4.8
